Screens as filed in PubChem.
This is one part of a sample in which hits are shown more often than they occur.
CHOP inh: blocks CHOP induction under ER stress. CHO-K1 CHOP-promoter luciferase, tunicamycin-induced, 15-18 h. inhibition, % at 10 µM. 220,000 compounds, 3.8% hits;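 active = compounds that reduced the stress-induced luciferase reporter signal by more than about 70% of percent inhibition, limit read from the data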
CHOP UPR activ: apoptotic UPR (CHOP) activation; AID 449763; activation, % at 10 µM; CHO-CHOP luciferase reporter, luminescence; percent of tunicamycin response over DMSO baseline; 330,000 compounds, 0.34% hits;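 active = at 10 µM dose, activation of 40% or more, normalized to positive control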
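Test system: CHO-CHOP cells, stable luciferase reporter of PERK-eIF2a-CHOP signalling | Quantity: 500 CHO-CHOP cells per well | Buffer or medium: F12 plus 10% serum | Compound dosing: 10 µM single point, 0.5% DMSO | Schedule: 6 h compound treatment, 37 °C | Signal: Luciferase luminescence | Control set: Tunicamycin high control, DMSO low control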
UPR XBP1 act: activators of adaptive arm of unfolded protein response (XBP1); CHO-XBP1 luciferase reporter, IRE1-XBP1 UPR activation, luminescence; percent of tunicamycin response, DMSO as zero; activation, % at 20 µM; 330,000 compounds, 0.33% hits; AID 463104;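 active = versus positive control, 20 µM dose yields 30% or more activation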
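Material: CHO-XBP1 cells stably carrying IRE1-XBP1-driven luciferase reporter | Medium: F12 with 10% serum | Compound dosing: 20 µM single concentration, DMSO 1% | Incubation: Overnight seeding at 37 °C, 6 h compound treatment at 37 °C | Detection: Steady-Glo luminescence read | Read-out basis: % activation of reporter signal versus tunicamycin and DMSO controls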
B2AR ag: human beta-2 adrenergic receptor agonism by FAP | Am2.2-beta2AR cells, FAP receptor internalization, flow cytometry | AID 504454 | 340,000 compounds, 0.43% hits | response, % (no concentration beside the values);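 active = response above a set limit, near 3 SD of response in nonfluorescent compounds, cut at about 42% in these data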
VLA-4 inh: inhibition in a human VLA-4 binding assay. P13612. 330,000 compounds, 0.2% hits. inhibition, % (about 7 µM as worked out from the volumes in the protocol). VLA-4 expressing cells, ligand binding flow cytometry; in the data active = inhibition above about 50%
Target sequence (P13612 whole entry, looked up): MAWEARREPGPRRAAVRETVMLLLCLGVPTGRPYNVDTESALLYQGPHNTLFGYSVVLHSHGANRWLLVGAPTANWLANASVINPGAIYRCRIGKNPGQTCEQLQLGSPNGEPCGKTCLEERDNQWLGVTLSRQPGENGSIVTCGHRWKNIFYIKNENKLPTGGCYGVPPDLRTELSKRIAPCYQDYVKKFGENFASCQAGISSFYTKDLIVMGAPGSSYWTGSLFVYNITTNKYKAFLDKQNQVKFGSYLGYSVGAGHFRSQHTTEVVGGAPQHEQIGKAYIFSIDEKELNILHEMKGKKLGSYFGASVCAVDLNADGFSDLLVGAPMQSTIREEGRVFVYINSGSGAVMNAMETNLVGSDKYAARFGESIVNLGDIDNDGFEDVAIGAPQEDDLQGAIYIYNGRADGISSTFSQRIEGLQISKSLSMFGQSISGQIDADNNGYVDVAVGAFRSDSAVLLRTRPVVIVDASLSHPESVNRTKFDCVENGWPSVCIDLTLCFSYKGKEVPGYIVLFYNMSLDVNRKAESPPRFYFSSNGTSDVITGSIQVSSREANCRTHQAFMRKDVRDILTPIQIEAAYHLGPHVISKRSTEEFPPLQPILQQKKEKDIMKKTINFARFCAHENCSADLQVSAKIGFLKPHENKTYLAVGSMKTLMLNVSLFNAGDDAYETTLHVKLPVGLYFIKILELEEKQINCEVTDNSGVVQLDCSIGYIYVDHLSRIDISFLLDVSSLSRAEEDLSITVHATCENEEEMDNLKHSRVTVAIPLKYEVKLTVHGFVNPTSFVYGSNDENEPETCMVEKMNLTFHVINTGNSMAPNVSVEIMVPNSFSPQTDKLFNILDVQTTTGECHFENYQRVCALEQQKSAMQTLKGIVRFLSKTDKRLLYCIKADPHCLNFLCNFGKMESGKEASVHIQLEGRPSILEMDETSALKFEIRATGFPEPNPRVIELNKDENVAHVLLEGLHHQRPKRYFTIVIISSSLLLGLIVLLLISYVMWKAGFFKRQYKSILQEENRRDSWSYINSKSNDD
Of the large screens only hits and unclear results are named; the others gave an inactive call.

O=C/C=C/c1c(-c2ccccc2)cc2oc3ccccc3cc1-2	B2AR ag 64 (no result: CHOP inh)
Cc1cc(C(=O)OCC(=O)Nc2nc(-c3ccccc3)cs2)c(C)o1	CHOP inh 94
CCOc1ccc(NC(=O)COC(=O)c2ccc3c(c2)OCCO3)cc1	none (no result: CHOP inh)
O=C(Nc1c(-c2cccs2)nc2ccccn12)c1ccccc1F	none
O=C(c1ccccc1)c1nn(-c2ccc(Cl)cc2)c(=O)cc1C(F)(F)F	CHOP inh 89.8
COc1ccc(-c2nc(SC)n(C(=O)c3ccco3)n2)cc1	CHOP inh 72.2
CC(C)(C)n1nc(-c2ccc(Cl)cc2)c2c(N)ncnc21	CHOP inh 84
O=C(CCCN1C(=O)/C(=C/c2ccccc2Cl)SC1=S)NNC(=O)c1ccc(Cl)cc1Cl	CHOP inh 95
COc1ccc2oc(=O)c(C(=O)Nc3cccc(C)c3)cc2c1	CHOP inh 82
O=C(COc1ccc(S(=O)(=O)NC2CCCCC2)cc1Cl)Nc1ccc2c(c1)OCO2	CHOP inh 86
Cc1ccc(S(=O)(=O)NC(CC(=O)n2nc(C)cc2C)c2ccccc2)cc1 (centres undefined)	CHOP inh 80.4
Cc1ccc(C(=O)CC(=O)COc2ccc(Cl)cc2)cc1	CHOP inh 93
COc1ccc(C(=O)/C=C/C(=O)N(CC(=O)NC2CCCCC2)Cc2ccccc2)c(O)c1	CHOP inh 108, B2AR ag 111 (no result: CHOP UPR activ, UPR XBP1 act, VLA-4 inh)
CC(=O)c1cccc(NC(=O)CCN2C(=O)C3C4CCC(C4)C3C2=O)c1 (centres undefined)	none (no result: CHOP inh)
CCNC(=O)/C(C#N)=C/c1c(N2CCOCC2)nc2ccccn2c1=O	B2AR ag 47
Cc1cccc(N=C2NC(=O)/C(=C3/C(=O)N(C)c4ccccc43)S2)c1C	CHOP inh 88
CCc1c(O)cc(=O)n(-c2ccccc2)c1-c1ccccc1	none
CNC(=O)Cn1nc(C)c(S(=O)(=O)N2CCOCC2)c1C	none (no result: CHOP inh)
CS(=O)(=O)N(Cc1ccc(C(=O)Nc2ccccc2Sc2ccccc2)cc1)c1ccccc1	CHOP inh 77
COc1ccc(N=c2scc(-c3ccc(S(=O)(=O)N4CCOCC4)cc3)n2CCCO)cc1	none (no result: CHOP UPR activ, UPR XBP1 act, B2AR ag, VLA-4 inh)
O=C(COc1ccc(Cl)cc1Cl)Nc1c(-c2cccs2)nc2ccccn12	CHOP inh 85.1
Cc1ccc(CSc2nnc(-c3ccc(NS(=O)(=O)c4ccccc4)cc3)o2)cc1	CHOP inh 71.0
O=C(Nc1ccccc1N1CCCCC1)c1cccs1	CHOP inh 86
CCCN1C/C(=C/c2cccc([N+](=O)[O-])c2)C(=O)/C(=C/c2cccc([N+](=O)[O-])c2)C1	CHOP inh 100 (no result: CHOP UPR activ, UPR XBP1 act, VLA-4 inh)
CCNC(=O)OCc1cn(-c2ccc(Cl)cc2)nn1	none
CCN(c1ccc(OC)cc1)S(=O)(=O)c1nnc(NC(=O)c2ccccc2Cl)s1	none (no result: CHOP inh)
CCOc1ccc(/C=N/NC(=O)c2[nH]c3ccc(C)cc3c2C)cc1	none (no result: CHOP inh)
CCN1CCN(c2ccc(NC(=O)c3ccc(Cl)c(N4CCCC4=O)c3)cc2)CC1	none (no result: CHOP inh)
c1ccc(Nc2cccc3c(Nc4ccccc4)cccc23)cc1	CHOP inh 79.1
COc1ccc(C(=O)/C=C/C(=O)N(CC(=O)NC2CCCCC2)Cc2ccccc2OC)c(O)c1	CHOP inh 107, B2AR ag 95 (no result: CHOP UPR activ, UPR XBP1 act, VLA-4 inh)
CC(C)c1nc2sc3c(NCc4ccco4)ncnc3c2c2c1COC(C)(C)C2	CHOP inh 78.5
O=c1c2c(-c3ccc([N+](=O)[O-])cc3)ccnc2[nH]n1-c1ccccc1	none (no result: CHOP inh)
Cc1[nH]c2ccccc2c1C(=O)CSc1nc2ncc(Cl)cc2[nH]1	CHOP inh 86
CSc1nc(O)c(/C=C2\C=Nc3ccccc32)[nH]1	none
O=[N+]([O-])c1c(Nc2ccccn2)cc(Cl)c2nonc12	CHOP inh 108, B2AR ag 63
COc1ccc(C(=O)N2CCN(c3ccc(NC(=O)c4ccco4)cc3)CC2)cc1	none (no result: CHOP inh)
CCN(CC(=O)Nc1c(F)cccc1F)C(=O)c1cc(-c2cccs2)nn1-c1ccccc1	none (no result: CHOP inh)
Cc1ccc(OCC(=O)O/N=C(\N)Cc2ccc(Cl)cc2)cc1	CHOP inh 77
COc1ccc(N=C2NC(=O)/C(=C\c3ccco3)S2)cc1	none
CCOC(=O)Cc1csc(NC(=O)c2csc3c2CCCC3)n1	CHOP inh 76
COc1ccc(CNC(=O)Cn2nc(C)c3c(C)n(-c4ccc(C)cc4)nc3c2=O)cc1OC	none (no result: CHOP inh)
COC(=O)c1ccc(N2CCC(c3cc(-c4ccc(OC)cc4)n[nH]3)CC2)c([N+](=O)[O-])c1	CHOP inh 79
CC(=O)c1ccc(N2CCC(c3cc(-c4ccc(Cl)cc4)n[nH]3)CC2)c([N+](=O)[O-])c1	none
COc1ccc(CC2S/C(=N/N=C/c3ccccc3O)NC2=O)cc1 (centres undefined)	CHOP inh 70
COc1ccc2nc(C)cc(SCC(=O)N/N=C/c3ccco3)c2c1	none (no result: CHOP inh)
COc1ccc(NC(=O)NNC(=O)c2ccc3ccccc3c2)cc1OC	none (no result: CHOP inh)
CCOP(=O)(OCC)c1nc(/C=C/c2ccccc2)oc1NCc1ccc(OC)cc1	CHOP inh 77
CCOc1ccc2nc(NC(=O)c3cccc(-c4cc5ccccc5oc4=O)c3)sc2c1	CHOP inh 92 (no result: CHOP UPR activ, UPR XBP1 act)
CCOC(=O)c1ccccc1NC(=O)CSc1ncc(C(=O)OCC)c(N)n1	CHOP inh 75
COCCN(C(=O)COC(=O)c1ccc(Cl)nc1)c1c(N)n(Cc2ccccc2)c(=O)[nH]c1=O	none (no result: CHOP inh)
CCOC(=O)c1cnc2c(OC)cccc2c1N1CCN(c2ccc(OC)cc2)CC1	CHOP inh 83.1
Cc1nnc(NC(=O)CSc2nc3c(c(=O)n2CCc2ccccc2)SC(C)C3)s1 (centres undefined)	CHOP inh 93
COc1cccc(-c2nc(Oc3cccc(C)c3C)c3ccccc3n2)c1O	CHOP inh 82
CCCCCCCCn1c(=O)c(C(=O)OC)c(N)c2ccccc21	none
Cc1nn(-c2ccc(Cl)cc2)c(=O)c2ccccc12	none
CC1(C)CC[C@]2(C(=O)n3ccnc3)CC[C@]3(C)[C@H](C(=O)C=C4[C@@]5(C)C=C(C#N)C(=O)C(C)(C)[C@@H]5CC[C@]43C)[C@@H]2C1	B2AR ag 59 (no result: CHOP inh, CHOP UPR activ, UPR XBP1 act, VLA-4 inh)
c1ccc(-c2nnc3sc(CN4CCC5(CC4)OCCO5)cn23)cc1	CHOP inh 77.0
COC(=O)c1cc(NS(=O)(=O)c2ccc(C(C)C)cc2)ccc1N1CCOCC1	none
COc1cccc(N(C(=O)Cn2nnc(-c3ccc(F)cc3)n2)C(C(=O)NCC2CCCO2)c2ccc(Cl)cc2)c1 (centres undefined)	none
CCn1c(=O)c(C(=O)Nc2ccccn2)c(O)c2ccccc21	CHOP inh 81
S=C(NCCSCc1ccc(Cl)cc1)Nc1ccccc1	CHOP inh 80.3
COc1ccc(NS(=O)(=O)c2cccc(NC(=O)c3ccc(Cl)nc3)c2)cc1	none
COc1ccc(OCc2cc(=O)[nH]c3ccccc23)cc1	none (no result: CHOP inh)
COC(=O)c1ccccc1NC1=C/C(=N\S(=O)(=O)c2ccc(C(=O)O)cc2)c2ccccc2C1=O	B2AR ag 60.5 (no result: CHOP inh)
COc1ccc(/C=N/NC(=O)c2cc3cc(OC)c(OC)cc3[nH]2)cc1	none (no result: CHOP inh)
O=C(N/N=C/c1cccc(O)c1)NC1CCCCC1	none
